# Measured values published in ChEMBL document CHEMBL4004818, “Montagnuphilones A-G, Azaphilones from Montagnulaceae sp. DM0194, a Fungal Endophyte of Submerged Roots of Persicaria amphibia” (J Nat Prod, 2017).
# Tests used:
# [1] = Cytotoxicity against LPS-induced mouse RAW264.7 cells assessed as cell survival up to 100 uM by MTT assay relative to control; format: cell-based; details: LPS-induced RAW264.7 cells, read-out: Survival
# Method in brief: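 MTT viability assay on LPS-activated RAW264.7 cells, the same cells used for the NO assay; tested at concentrations up to 100 μM; triplicate experiments.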
# RAW264.7 = test: Antiinflammatory activity in mouse RAW264.7 cells assessed as inhibition of LPS-induced nitric oxide production preincubated for 2 hrs followed by LPS stimulation measured after 18 hrs by Griess assay; format: functional, cell-based
# Method in brief: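 LPS-activated RAW264.7 macrophages; nitric oxide production measured and IC50 derived; L-NAME as positive control; triplicate experiments.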
Structure (SMILES),viability [1],IC50 (RAW264.7)
Cc1cc(O)cc(O)c1C(=O)O[C@@H]1CC2=C(CO[C@@](O)(CCC(=O)O)C2)C(=O)[C@]1(C)O (relative stereo),90%,
Cc1cc(O)cc(O)c1C(=O)O[C@@H]1CC2=C(CO[C@@](O)(CCCO)C2)C(=O)[C@]1(C)O (relative stereo),90%,
Cc1cc(O)cc(O)c1C(=O)O[C@@H]1CC2=C(CO[C@](O)(CCCO)C2)C(=O)[C@]1(C)O (relative stereo),90%,25.5 µM
Cc1cc(O)cc(O)c1C(=O)O[C@@H]1CC2=C(COC(CCC(=O)O)=C2)C(=O)[C@]1(C)O (relative stereo),90%,39.6 µM
Cc1cc(O)cc(O)c1C(=O)O[C@@]1(C)C(=O)C2=C(C=C(/C=C/CO)OC2)C[C@H]1O,90%,9.2 µM
COC(=O)[C@@H](N)CCCNC(=N)N[N+](=O)[O-] [L-NAME],,30.6 µM
Cc1cc(O)cc(O)c1C(=O)O[C@@H]1CC2=C(COC(/C=C/C(=O)O)=C2)C(=O)[C@]1(C)O (relative stereo),90%,
Cc1cc(O)cc(O)c1C(=O)O[C@@H]1CC2=C(CO[C@](O)(CCC(=O)O)C2)C(=O)[C@]1(C)O (relative stereo),90%,
